According to ChEMBL document CHEMBL1129566 (J Med Chem, 1996):
≈ marks a conversion by molar mass, not a printed value.

Experiments:
Format in all cases: functional
Streptococcus pneumoniae [1] = assay: Minimum inhibitory concentration for antibacterial activity against Streptococcus pneumoniae Q19 (pen s)
How it was run: (§1)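 Two-fold agar dilution on Mueller-Hinton agar. Overnight broth cultures diluted in fresh broth to […]; 10⁴ CFU/spot applied by inoculating apparatus onto plates with graded drug concentrations. Incubated 18 h at 37 °C; MIC taken as the lowest concentration giving complete growth inhibition.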

Enterococcus faecalis = assay: In vitro minimum inhibitory concentration required to produce antibacterial activity against Enterococcus faecalis ATCC 29212; how it was run: as §1
Staphylococcus aureus [2] = assay: In vitro minimum inhibitory concentration required to produce antibacterial activity against Staphylococcus aureus 743 MRSA; how it was run: as §1
Escherichia coli = assay: In vitro minimum inhibitory concentration required to produce antibacterial activity against Escherichia coli 25922; how it was run: as §1
Staphylococcus aureus [3] = assay: In vitro minimum inhibitory concentration required to produce antibacterial activity against Staphylococcus aureus 887MSSA; how it was run: as §1
Enterobacter cloacae = assay: In vitro minimum inhibitory concentration required to produce antibacterial activity against Enterobacter cloacae 908SSI; how it was run: as §1
Citrobacter freundii = assay: In vitro minimum inhibitory concentration required to produce antibacterial activity against Citrobacter freundii 902; how it was run: as §1
Pseudomonas aeruginosa = assay: In vitro minimum inhibitory concentration required to produce antibacterial activity against Pseudomonas aeruginosa ATCC 27853; how it was run: as §1
Streptococcus pneumoniae [4] = assay: In vitro minimum inhibitory concentration required to produce antibacterial activity against Streptococcus pneumoniae 1/37(pen r); how it was run: as §1

| MIC (Streptococcus pneumoniae [1]) [µg/mL] | MIC (Enterococcus faecalis) [µg/mL] | MIC (Staphylococcus aureus [2]) [µg/mL] | MIC (Escherichia coli) [µg/mL] | MIC (Staphylococcus aureus [3]) [µg/mL] | MIC (Enterobacter cloacae) [µg/mL] | MIC (Citrobacter freundii) [µg/mL] | MIC (Pseudomonas aeruginosa) [µg/mL] | MIC (Streptococcus pneumoniae [4]) [µg/mL] | Structure (SMILES) |
| --- | --- | --- | --- | --- | --- | --- | --- | --- | --- |
| ≤ 0.06 | 32 (≈ 54 µM) | 16 (≈ 27 µM) | 0.5 (≈ 0.844 µM) | 4 (≈ 6.75 µM) | 2 (≈ 3.38 µM) | 1 (≈ 1.69 µM) | 8 (≈ 13.5 µM) | 1 (≈ 1.69 µM) | Nc1nc(/C(=N/OCCF)C(=O)N[C@@H]2C(=O)N3C(C(=O)O)=C(/C=C4\CCN(CC(F)(F)F)C4=O)CS[C@H]23)cs1 |
| 0.5 (≈ 0.95 µM) | 0.25 (≈ 0.475 µM) | 8 (≈ 15.2 µM) | 1 (≈ 1.9 µM) | 0.5 (≈ 0.95 µM) | 2 (≈ 3.8 µM) | 1 (≈ 1.9 µM) | 16 (≈ 30.4 µM) | 4 (≈ 7.6 µM) | Nc1nc(/C(=N/O)C(=O)N[C@@H]2C(=O)N3C(C(=O)O)=C(/C=C4\CN(c5ccccc5)C4=O)CS[C@H]23)cs1 |
| ≤ 0.06 | 1 (≈ 1.99 µM) | 4 (≈ 7.96 µM) | ≤ 0.06 | 1 (≈ 1.99 µM) | 1 (≈ 1.99 µM) | 0.12 (≈ 0.239 µM) | 8 (≈ 15.9 µM) | 2 (≈ 3.98 µM) | C#CCN1CC/C(=C\C2=C(C(=O)O)N3C(=O)[C@@H](NC(=O)/C(=N\O)c4csc(N)n4)[C@H]3SC2)C1=O |
| 0.12 (≈ 0.22 µM) | 0.25 (≈ 0.458 µM) | 8 (≈ 14.7 µM) | 0.12 (≈ 0.22 µM) | 1 (≈ 1.83 µM) | 0.5 (≈ 0.916 µM) | 0.12 (≈ 0.22 µM) | > 32 | 2 (≈ 3.67 µM) | Cc1cc(N2CC/C(=C\C3=C(C(=O)O)N4C(=O)[C@@H](NC(=O)/C(=N\O)c5csc(N)n5)[C@H]4SC3)C2=O)no1 |
| 0.12 (≈ 0.22 µM) | 16 (≈ 29.3 µM) | 32 (≈ 58.5 µM) | 0.25 (≈ 0.457 µM) | 8 (≈ 14.6 µM) | 16 (≈ 29.3 µM) | 2 (≈ 3.66 µM) | > 32 | 2 (≈ 3.66 µM) | Nc1nc(/C(=N/O)C(=O)N[C@@H]2C(=O)N3C(C(=O)O)=C(/C=C4\CCN(Cc5nn[nH]n5)C4=O)CS[C@H]23)cs1 |
| 0.12 (≈ 0.216 µM) | 0.5 (≈ 0.898 µM) | 4 (≈ 7.19 µM) | ≤ 0.06 | 0.5 (≈ 0.898 µM) | 0.25 (≈ 0.449 µM) | ≤ 0.06 | 4 (≈ 7.19 µM) | 1 (≈ 1.8 µM) | Nc1nc(/C(=N/O)C(=O)N[C@@H]2C(=O)N3C(C(=O)O)=C(/C=C4\CCN(c5ccc(O)cc5)C4=O)CS[C@H]23)cs1 |
| 0.06 (≈ 0.125 µM) | 4 (≈ 8.32 µM) | 16 (≈ 33.3 µM) | ≤ 0.06 | 1 (≈ 2.08 µM) | 16 (≈ 33.3 µM) | 0.5 (≈ 1.04 µM) | 8 (≈ 16.6 µM) | 4 (≈ 8.32 µM) | Nc1nc(/C(=N/O)C(=O)N[C@@H]2C(=O)N3C(C(=O)O)=C(/C=C4\CCN(O)C4=O)CS[C@H]23)cs1 |
| ≤ 0.03 | > 32 | 8 (≈ 14.3 µM) | 0.25 (≈ 0.446 µM) | 8 (≈ 14.3 µM) | 1 (≈ 1.78 µM) | 0.25 (≈ 0.446 µM) | 8 (≈ 14.3 µM) | 0.5 (≈ 0.892 µM) | CO/N=C(\C(=O)N[C@@H]1C(=O)N2C(C(=O)O)=C(/C=C3\CCN(CC(F)(F)F)C3=O)CS[C@H]12)c1csc(N)n1 |
| 0.12 (≈ 0.228 µM) | 0.5 (≈ 0.95 µM) | 2 (≈ 3.8 µM) | 2 (≈ 3.8 µM) | 0.12 (≈ 0.228 µM) | 4 (≈ 7.6 µM) | 4 (≈ 7.6 µM) | 16 (≈ 30.4 µM) | 2 (≈ 3.8 µM) | Nc1nc(/C(=N/O)C(=O)N[C@@H]2C(=O)N3C(C(=O)O)=C(/C=C4/CN(c5ccccc5)C4=O)CS[C@H]23)cs1 |
| 0.12 (≈ 0.216 µM) | 8 (≈ 14.4 µM) | 32 (≈ 57.7 µM) | 1 (≈ 1.8 µM) | 2 (≈ 3.61 µM) | 4 (≈ 7.21 µM) | 1 (≈ 1.8 µM) | > 32 | 4 (≈ 7.21 µM) | Nc1nc(/C(=N/O)C(=O)N[C@@H]2C(=O)N3C(C(=O)O)=C(/C=C4\CCCN(c5ccccc5)C4=O)CS[C@H]23)cs1 |
| ≤ 0.06 | 0.12 (≈ 0.205 µM) | 4 (≈ 6.83 µM) | 0.12 (≈ 0.205 µM) | 0.5 (≈ 0.854 µM) | 0.25 (≈ 0.427 µM) | 0.12 (≈ 0.205 µM) | 16 (≈ 27.3 µM) | 2 (≈ 3.42 µM) | Nc1nc(/C(=N/O)C(=O)N[C@@H]2C(=O)N3C(C(=O)O)=C(/C=C4\CCN(c5cccc([N+](=O)[O-])c5)C4=O)CS[C@H]23)cs1 |
| ≤ 0.06 | 8 (≈ 13 µM) | 8 (≈ 13 µM) | 2 (≈ 3.25 µM) | 4 (≈ 6.51 µM) | 4 (≈ 6.51 µM) | 4 (≈ 6.51 µM) | 8 (≈ 13 µM) | 1 (≈ 1.63 µM) | Nc1nc(/C(=N/OC2CCCC2)C(=O)N[C@@H]2C(=O)N3C(C(=O)O)=C(/C=C4\CCN(CC(F)(F)F)C4=O)CS[C@H]23)cs1 |

| Structure (SMILES) | MIC (Streptococcus pneumoniae [1]) [µg/mL] | MIC (Enterococcus faecalis) [µg/mL] | MIC (Staphylococcus aureus [2]) [µg/mL] | MIC (Escherichia coli) [µg/mL] | MIC (Staphylococcus aureus [3]) [µg/mL] | MIC (Enterobacter cloacae) [µg/mL] | MIC (Citrobacter freundii) [µg/mL] | MIC (Pseudomonas aeruginosa) [µg/mL] | MIC (Streptococcus pneumoniae [4]) [µg/mL] |
| --- | --- | --- | --- | --- | --- | --- | --- | --- | --- |
| C=CC1=C(C(=O)O)N2C(=O)[C@@H](NC(=O)/C(=N\O)c3csc(N)n3)[C@H]2SC1 | 0.25 (≈ 0.632 µM) | 16 (≈ 40.5 µM) | 16 (≈ 40.5 µM) | 0.25 (≈ 0.632 µM) | 0.5 (≈ 1.26 µM) | 16 (≈ 40.5 µM) | 8 (≈ 20.2 µM) | > 32 | 4 (≈ 10.1 µM) |
